Published values pooled from the literature.
Protocols differ between the studies behind these lines.
Target: Calcium/calmodulin-dependent protein kinase type 1B (PNCK, Homo sapiens, UniProt Q6P2M8)

Compound	test	setting	remaining binding
CC(C)(O)c1cncc(-c2nc3ccc(F)cc3n2C2CC2)c1	cell-free assay, competition with immobilised ligand	1 µM	100%
O=C(c1ccc(Nc2ncc(Cl)c(-c3cc4ccccc4s3)n2)cc1)N1CCC(N2CCCC2)CC1	binding, competition with immobilised ligand	1 µM	62%
O=C(Nc1c[nH]nc1C(=O)NC1CCNCC1)c1cc(F)cc(F)c1	binding, competition with immobilised ligand	1 µM	100%
O=C(c1ccc(Nc2nccc(-c3cc4ccccc4s3)n2)cc1)N1CCC(N2CCCC2)CC1	binding, competition with immobilised ligand	1 µM	47%
O=C(Nc1cnc(Oc2ccc(F)cc2)nc1)N1CCc2ncccc2[C@@H]1c1ccc(F)cc1	cell-free assay, competition with immobilised ligand	1 µM	100%
O=C(NCCCN1CCOCC1)c1ccc(Nc2nccc(-c3cc4ccccc4s3)n2)cc1	binding, competition with immobilised ligand	1 µM	61%
CC1=C(C#N)[C@@H](c2ccc3[nH]nc(C)c3c2)C(C#N)=C(c2ccc(Cl)cc2)N1	cell-free assay, competition with immobilised ligand	1 µM	98.5%
N[C@H]1CCN(c2nccc(-c3cnn4ncccc34)n2)C1	binding	1 µM	84%
COc1cc(-c2cn(C3CCc4ccccc4N(CC(F)(F)F)C3=O)nn2)ccc1-n1ccc(C)n1 (stereo not shown)	cell-free assay, competition with immobilised ligand	1 µM	100%
C[C@@H]1CCN(c2nccc(-c3cnn4ncccc34)n2)C1	binding	1 µM	89%
c1cncc(-c2cccc(Nc3nccc(NC4CCCCC4)n3)c2)c1	binding, competition with immobilised ligand	10 µM	53%
CN(c1nccc(-c2cnn3ncccc23)n1)C1CC1	binding	1 µM	98%
CCCOc1ccc([C@H]2[C@H](C(=O)O)[C@@H](c3ccc4c(c3)OCO4)CN2CC(=O)Nc2c(CC)cccc2CC)cc1	cell-free assay, competition with immobilised ligand	1 µM	77%
COc1ccnn2ncc(-c3ccnc(N(C)C)n3)c12	binding	1 µM	100%
FC(F)(F)Oc1cccc(-c2cnc3ccc(-c4ccncc4)nn23)c1	cell-free assay, competition with immobilised ligand	5 µM	100%
CN(C)c1nccc(-c2cnn3ncccc23)n1	binding	1 µM	29%
CC(=O)c1c(NS(C)(=O)=O)c2cc(-c3ccc(Cl)cc3)c(-c3ccc(Cl)cc3Cl)nc2n(C)c1=O	cell-free assay, competition with immobilised ligand	1 µM	100%
F[C@@H]1CCN(c2nccc(-c3cnn4ncccc34)n2)C1	binding	1 µM	100%
COc1cnc(Nc2cccc(S(N)(=O)=O)c2)nc1N1CCN(c2ccccc2)C(=O)C1	binding, competition with immobilised ligand	1 µM	83%
